The text below walks through data of ChEMBL document CHEMBL1137854, “Substituted piperazines as novel dipeptidyl peptidase IV inhibitors” (Bioorg Med Chem Lett, 2004).

Molecules are shown by their SMILES.

One data set addresses Dipeptidyl peptidase 2 (Homo sapiens, UniProt Q9UHL4). The experiment in a line: Inhibitory concentration against quiescent cell proline peptidase.
For a further data set, the target named is Dipeptidyl peptidase 4 (Homo sapiens, UniProt P27487). The experiment in a line: Inhibitory concentration against Dipeptidylpeptidase IV.
Data set [1] is described as follows: Bioavailability in rat. The settings on record: in vivo. Format: ADME, organism-based. Summed up:
(§1)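 Male Sprague-Dawley rats given compound intravenously at 1 mg/kg and orally at 2 mg/kg; plasma drug concentrations measured by LC/MS/MS.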

A short description of data set [2]: Clearance in rat. It is filed as ADME, organism-based. The conditions noted are these: in vivo. The procedure, abridged:
as §1

Dipeptidyl peptidase 4, sequence (P27487 whole entry): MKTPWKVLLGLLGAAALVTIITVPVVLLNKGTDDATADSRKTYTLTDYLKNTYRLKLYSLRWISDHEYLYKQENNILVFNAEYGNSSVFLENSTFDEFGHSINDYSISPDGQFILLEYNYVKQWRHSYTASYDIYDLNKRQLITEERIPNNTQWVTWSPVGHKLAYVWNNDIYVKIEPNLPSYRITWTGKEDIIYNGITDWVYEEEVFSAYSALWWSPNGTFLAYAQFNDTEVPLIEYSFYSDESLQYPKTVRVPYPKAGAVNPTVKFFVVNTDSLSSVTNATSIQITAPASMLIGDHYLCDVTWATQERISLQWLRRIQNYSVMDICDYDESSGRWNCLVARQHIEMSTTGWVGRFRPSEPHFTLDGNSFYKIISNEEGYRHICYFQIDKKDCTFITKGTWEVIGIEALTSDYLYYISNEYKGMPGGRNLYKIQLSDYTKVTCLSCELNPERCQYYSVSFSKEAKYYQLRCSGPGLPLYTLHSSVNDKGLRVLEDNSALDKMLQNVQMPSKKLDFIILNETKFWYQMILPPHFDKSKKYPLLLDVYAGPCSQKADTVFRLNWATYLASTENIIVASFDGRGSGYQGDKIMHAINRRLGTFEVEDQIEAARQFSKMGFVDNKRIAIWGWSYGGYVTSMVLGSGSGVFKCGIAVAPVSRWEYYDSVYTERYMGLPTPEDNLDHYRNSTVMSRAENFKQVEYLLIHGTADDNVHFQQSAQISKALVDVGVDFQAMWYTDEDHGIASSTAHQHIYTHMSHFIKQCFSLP

With `CS(=O)(=O)Nc1cccc(NC(=O)CN2CCN(C(=O)C[C@@H](N)Cc3ccc(F)c(F)c3)C(Cc3ccccc3)C2)c1` (some centres undefined), the IC50 was 15 µM at Dipeptidyl peptidase 2 and 36000 nM on Dipeptidyl peptidase 4.

With `N[C@@H](CC(=O)N1CCNCC1)Cc1ccccc1F`, the results for the IC50 at Dipeptidyl peptidase 2 and on Dipeptidyl peptidase 4 were greater than 100 µM and 3700 nM, respectively. `N[C@@H](CC(=O)N1CCNC[C@H]1Cc1ccccc1)Cc1ccccc1F`: the IC50 is greater than 100 µM on Dipeptidyl peptidase 2 and 139 nM at Dipeptidyl peptidase 4. On to `N[C@@H](CC(=O)N1CCCC[C@H]1Cc1ccccc1)Cc1ccccc1F`, for which the IC50 is greater than 100 µM against Dipeptidyl peptidase 2 and 1040 nM against Dipeptidyl peptidase 4. In the case of `C[C@@H]1CNCCN1C(=O)C[C@H](N)Cc1ccccc1F`, the IC50 against Dipeptidyl peptidase 2 was greater than 100 µM; on Dipeptidyl peptidase 4, 1600 nM. Turning to `N[C@@H](CC(=O)N1CCN(Cc2ccccc2)C[C@H]1Cc1ccccc1)Cc1ccccc1F`, the IC50 against Dipeptidyl peptidase 2 was found to be 15 µM; against Dipeptidyl peptidase 4, 405 nM. For `CC(C)[C@@H]1CNCCN1C(=O)C[C@H](N)Cc1ccccc1F` the same measures were 50 µM and 922 nM. Turning to `CS(=O)(=O)Nc1cccc(NC(=O)CN2CCN(C(=O)C[C@@H](N)Cc3ccccc3)C(Cc3ccccc3)C2)c1` (some centres undefined), the IC50 at Dipeptidyl peptidase 2 was determined as 19 µM. In the case of `NC(=O)CN1CCN(C(=O)C[C@H](N)Cc2ccccc2F)[C@H](Cc2ccccc2)C1`, the IC50 at Dipeptidyl peptidase 2 was 66 µM; against Dipeptidyl peptidase 4, 114 nM. Take `N[C@@H](CC(=O)N1CCNC[C@H]1Cc1ccc(F)cc1)Cc1ccccc1F`: the IC50 is greater than 100 µM against Dipeptidyl peptidase 2 and 166 nM on Dipeptidyl peptidase 4. On to `N[C@@H](CC(=O)N1CCOC[C@H]1Cc1ccccc1)Cc1ccccc1F`, for which the IC50 at Dipeptidyl peptidase 2 was greater than 100 µM; at Dipeptidyl peptidase 4 it was 108 nM. For `N[C@@H](CC(=O)N1CCNC[C@H]1c1ccc(F)cc1)Cc1ccccc1F`, the IC50 on Dipeptidyl peptidase 2 amounted to 23 µM; at Dipeptidyl peptidase 4, 610 nM. Compound `CS(=O)(=O)Nc1cccc(NC(=O)CN2CCN(C(=O)C[C@H](N)Cc3ccccc3)C(Cc3ccccc3)C2)c1` (some centres undefined) registered an IC50 at Dipeptidyl peptidase 2 of 7.7 µM.

For `CN1CCN(C(=O)C[C@H](N)Cc2ccccc2F)[C@H](Cc2ccccc2)C1`, the results for the IC50 at Dipeptidyl peptidase 2 and on Dipeptidyl peptidase 4 were greater than 100 µM and 225 nM, respectively.

In the case of `CS(=O)(=O)Nc1cccc(NC(=O)CN2CCN(C(=O)C[C@H](N)Cc3ccc(F)c(F)c3)C(Cc3ccccc3)C2)c1` (some centres undefined), the results for the IC50 at Dipeptidyl peptidase 2 and at Dipeptidyl peptidase 4 were 0.45 µM and 44 nM, respectively.

As for `N[C@@H](CC(=O)N1CCNC[C@H]1Cc1cccnc1)Cc1ccccc1F`, the results for the IC50 on Dipeptidyl peptidase 2 and against Dipeptidyl peptidase 4 were greater than 100 µM and 155 nM, respectively. The like results for `CS(=O)(=O)Nc1cccc(NC(=O)CN2CCN(C(=O)C[C@H](N)Cc3ccc(F)c(F)c3)[C@H](Cc3ccccc3)C2)c1` were, in that order, 0.64 µM and 30 nM. For `CS(=O)(=O)Nc1cccc(NC(=O)CN2CCN(C(=O)C[C@H](N)Cc3ccc(F)c(F)c3)[C@@H](Cc3ccccc3)C2)c1` the same measures were 0.28 µM and 1100 nM.

For `CS(=O)(=O)Nc1cccc(NC(=O)CN2CCN(C(=O)C[C@H](N)Cc3ccccc3F)[C@H](Cc3ccccc3)C2)c1`, the bioavailability in data set [1] is less than 1%. In data set [2], this compound gave a clearance of 130 mL/min/kg. With `N[C@@H](CC(=O)N1CCNC[C@H]1Cc1ccccc1)Cc1cc(F)ccc1F`, the IC50 against Dipeptidyl peptidase 2 is 65 µM.

`N[C@@H](CC(=O)N1CCNC[C@H]1Cc1cscn1)Cc1ccccc1F`: the IC50 on Dipeptidyl peptidase 2 was greater than 100 µM; at Dipeptidyl peptidase 4, 143 nM.

As usually defined, the IC50 is the concentration that gives 50% inhibition. The bioavailability is dose-corrected exposure relative to a reference, in per cent. By clearance is commonly meant the volume of plasma or blood freed of the substance per unit of time.
